Measurements from publication PMC7395825 (OncoTargets and therapy, 2020).
Values joined by “and” are separate entries in the source; they are usually repeats but may differ in a detail not shown here. Equal values may be shown once. Read-outs that look alike come from different tables or passages of the source.

Experiments:
[1] = test system: healthy lung (MRC5) cells; assay: MTT assay, normal lung cells; assay type: cell-based, human; conditions: for GI50: Homo sapiens, MRC5, 48 h, read-out: GI50 (50% growth inhibition); for Selectivity: GI50, TGI and IC50 values, MRC5 cells versus cancer cell lines: MRC5 versus DLD-1, HT-29, LoVo
In short: (§1)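 Cells kept in ATCC-recommended medium with 10% FBS and 1% penicillin/streptomycin at 37°C, 5% CO2, seeded at 8×10^3 cells/well. After 24 h, exposed 48 h to test compound (DMSO stock 15 mM) at seven concentrations across 1–100 μM. Medium renewed, MTT added for 3 h, formazan dissolved in DMSO, absorbance read at 540 nm. […] Triplicate.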

[2] = MTT assay, normal lung cells; assay type: cell-based, human; conditions: human, MRC5 normal lung cells
In short: as §1

[3] = test system: LoVo cancer cells; assay: MTT assay, in vitro antiproliferative activity, LoVo; assay type: cell-based; conditions: Homo sapiens, 48 h; for GI50: read-out: GI50 (50% growth inhibition); for IC50: read-out: IC50 (half maximal cytotoxic concentration)
In short: as §1

[4] = test system: DLD-1 cancer cells; assay: MTT assay, in vitro antiproliferative activity, DLD-1; assay type: cell-based, human; conditions: for TGI (total 100% growth inhibition): DLD-1, MTT, 48 hours of drug exposure; for GI50 / IC50: Homo sapiens, DLD-1, 48 h; for GI50: read-out: GI50 (50% growth inhibition); for IC50: read-out: IC50 (half maximal cytotoxic concentration)
In short: as §1

[5] = target: topoisomerase II (Homo sapiens, UniProt P11388); assay: DNA topoisomerase II assay; assay type: biochemical
[6] = test system: HT-29 cancer cells; assay: Flow cytometric analysis of cell cycle growth arrest; assay type: cell-based, human
In short: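 HT-29 cells seeded in 6-well plates and grown 24 h at 37°C, 5% CO2. Medium renewed, then cells exposed to test compound for 24 h or 48 h at the stated levels, with untreated and etoposide-treated parallels. Cells trypsinised, washed and lysed in nuclei extraction buffer for 15 min in the dark. DNA stained with PI/RNase solution for 30–60 min in the dark. Flow cytometry, 1×10^4 events per sample, triplicate.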

[7] = test system: HT-29 cancer cells; assay: MTT assay, in vitro antiproliferative activity, HT-29; assay type: cell-based, human; conditions: for TGI (total 100% growth inhibition): HT-29, MTT, 48 hours of drug exposure, unit given; for GI50 / IC50: Homo sapiens, HT-29, 48 h; for GI50: read-out: GI50 (50% growth inhibition); for IC50: read-out: IC50 (half maximal cytotoxic concentration)
In short: as §1

[8] = test system: DLD-1 cancer cells; assay: Flow cytometric analysis of apoptosis; assay type: cell-based, human; conditions: DLD-1, at IC50 concentration (KA39 9 μM, etoposide 27 μM)
[9] = test system: topIIα phosphorylation (Ser1106); assay: TopIIα phosphorylation cell-based ELISA, HT-29; design: species or system human; conditions: HT-29 cells, at either TGI or IC50 concentrations over 6 or 24 hour treatment
[10] = test system: topIIα phosphorylation (Ser1106); assay: TopIIα phosphorylation cell-based ELISA, LoVo; design: species or system human; conditions: for maximum inhibitory effect on topIIα phosphorylation: LoVo cells, at either TGI or IC50 concentrations over 6 or 24 hour treatment; for effect on topIIα phosphorylation: LoVo, 6 hours, KA39 TGI and IC50, KA25 TGI 13.8 μΜ, KA26 TGI 100 μΜ
[11] = HT-29, IC50 concentration (KA39 19.5 μM), 24 hours
[12] = HT-29, TGI concentration (KA39 15.9 μM, etoposide 69 μM), 48 hours

topoisomerase II, sequence (P11388 whole entry): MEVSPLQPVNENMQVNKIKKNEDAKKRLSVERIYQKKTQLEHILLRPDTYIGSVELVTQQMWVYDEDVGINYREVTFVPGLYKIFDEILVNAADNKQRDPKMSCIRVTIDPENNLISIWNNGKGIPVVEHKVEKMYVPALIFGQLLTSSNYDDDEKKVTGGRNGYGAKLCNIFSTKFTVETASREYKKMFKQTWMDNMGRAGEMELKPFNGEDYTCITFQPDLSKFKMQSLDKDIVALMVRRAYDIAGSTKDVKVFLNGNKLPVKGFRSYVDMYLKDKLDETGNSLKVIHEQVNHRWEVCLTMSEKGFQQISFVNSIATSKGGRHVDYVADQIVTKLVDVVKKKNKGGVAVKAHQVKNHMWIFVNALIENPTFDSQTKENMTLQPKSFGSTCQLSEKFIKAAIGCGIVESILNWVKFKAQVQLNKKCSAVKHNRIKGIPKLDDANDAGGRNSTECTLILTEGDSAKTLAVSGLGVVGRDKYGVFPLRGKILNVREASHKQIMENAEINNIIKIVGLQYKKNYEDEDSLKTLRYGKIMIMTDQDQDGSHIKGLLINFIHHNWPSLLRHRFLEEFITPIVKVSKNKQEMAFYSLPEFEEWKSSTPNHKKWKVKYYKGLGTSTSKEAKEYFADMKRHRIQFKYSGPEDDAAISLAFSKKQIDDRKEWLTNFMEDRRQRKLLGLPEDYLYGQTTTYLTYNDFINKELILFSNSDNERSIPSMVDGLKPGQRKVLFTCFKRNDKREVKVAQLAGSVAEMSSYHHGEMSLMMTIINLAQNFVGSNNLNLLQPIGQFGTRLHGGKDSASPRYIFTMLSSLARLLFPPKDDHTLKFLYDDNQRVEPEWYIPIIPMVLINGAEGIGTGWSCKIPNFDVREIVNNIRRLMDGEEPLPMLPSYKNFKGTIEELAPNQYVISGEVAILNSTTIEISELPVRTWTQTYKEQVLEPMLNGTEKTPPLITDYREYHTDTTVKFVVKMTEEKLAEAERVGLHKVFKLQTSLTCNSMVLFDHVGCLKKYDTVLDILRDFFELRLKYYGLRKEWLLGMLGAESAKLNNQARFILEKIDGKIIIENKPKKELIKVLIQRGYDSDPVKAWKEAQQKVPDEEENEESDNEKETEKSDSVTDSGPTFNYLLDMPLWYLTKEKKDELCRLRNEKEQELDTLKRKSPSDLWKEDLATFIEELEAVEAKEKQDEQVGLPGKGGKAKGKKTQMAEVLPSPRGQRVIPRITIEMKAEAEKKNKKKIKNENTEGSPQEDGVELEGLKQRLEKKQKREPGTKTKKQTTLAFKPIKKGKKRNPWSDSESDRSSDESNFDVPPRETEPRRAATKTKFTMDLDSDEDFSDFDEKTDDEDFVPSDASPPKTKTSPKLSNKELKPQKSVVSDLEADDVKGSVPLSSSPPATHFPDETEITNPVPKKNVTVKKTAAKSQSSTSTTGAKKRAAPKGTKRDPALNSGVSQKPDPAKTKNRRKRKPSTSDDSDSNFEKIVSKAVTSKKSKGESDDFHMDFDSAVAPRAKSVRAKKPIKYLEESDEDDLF

Compound | GI50 [1] [µM] | IC50 at 48 h [2] [µM] | GI50 [3] [µM] | IC50 [3] [µM] | TGI (total 100% growth inhibition) [4] [µM] | GI50 [4] [µM] | IC50 [4] [µM] | % of cells in G1 phase [6, 11] [%] | % of cells in G2/M phase [6, 11] [%] | % of cells in S phase [6, 11] [%] | % of cells in SG (SubG1) phase [6, 11] [%] | % of cells in G1 phase [6, 12] [%] | % of cells in G2/M phase [6, 12] [%] | TGI (total 100% growth inhibition) [7] | GI50 [7] [µM] | IC50 [7] [µM] | Selectivity: GI50, TGI and IC50 values, MRC5 cells versus cancer cell lines [1] | maximum inhibitory effect on topIIα phosphorylation [9] [%] | maximum inhibitory effect on topIIα phosphorylation [10] [%] | effect on topIIα phosphorylation [10] | other results
COc1cc([C@@H]2c3cc4c(cc3[C@@H](O[C@@H]3O[C@@H]5CO[C@@H](C)O[C@H]5[C@H](O)[C@H]3O)[C@H]3COC(=O)[C@H]23)OCO4)cc(OC)c1O [Etoposide, reference compound] | 25 ± 0.3 | > 100 | 14 ± 0.5 | > 100 | 8 ± 0.5 | 1.8 ± 0.39 | 27 ± 0.28 | 57.28 | 5.99 | 16.50 | 20.23 | 26.06 | 4.37 | 69 ± 0.9 µM | 9.5 ± 0.5 | > 100 | – | – | – | – | topoisomerase II reaction product on agarose gel [5]: linear DNA; % of cells in S phase [6, 12]: 13.10%; % of cells in SG (SubG1) phase [6, 12]: 55.80%; early apoptosis (Q4) ([8]; 48 hours): 51.12%; late apoptosis (Q2) ([8]; 48 hours): 18.84%; early apoptosis (Q4) ([8]; 72 hours): 42.01%; late apoptosis (Q2) ([8]; 72 hours): 30.48%
COc1cc(Cc2nnc3sc(/C=C/c4ccc(F)cc4)nn23)c(S(=O)(=O)N(C)C)cc1OC [KA25, (E)-2-((6-(4-Fluorostyryl)-[1,2,4]Triazolo[3,4-b][1,3,4]Thiadiazol-3-Yl)Methyl)-4,5-Dimethoxy-N,N-Dimethylbenzenesulfonamide] | 15 ± 0.9 | > 100 | 8 ± 0.76 | > 100 | 65 ± 0.5 | 11.4 ± 0.5 | > 100 | – | – | – | – | – | – | >100 µM | 1 ± 0.3 | > 100 | 3–5 times | 33 | 47 | less significant inhibition of topIIα phosphorylation | –
COc1cc(Cc2nnc3sc(/C=C/c4ccc(Cl)cc4)nn23)c(S(=O)(=O)N(C)C)cc1OC [KA26, (E)-2-((6-(4-Chlorostyryl)-[1,2,4]Triazolo[3,4-b][1,3,4]Thiadiazol-3-Yl)Methyl)-4,5-Dimethoxy-N,N-Dimethylbenzenesulfonamide] | 30 ± 0.9 | > 100 | 15 ± 0.8 | > 100 | >100 | 1.2 ± 0.81 | > 100 | – | – | – | – | – | – | >100 µM | 2 ± 0.76 | > 100 | 3–5 times | 50 | 18 | did not affect the phosphorylation status of topIIα | –
COc1cc(Cc2nnc3sc(-c4cc([N+](=O)[O-])ccc4[N+](=O)[O-])nn23)c(S(=O)(=O)N(C)C)cc1OC [KA39, 2-((6-(2,5-Dinitrophenyl)-[1,2,4]Triazolo[3,4-b][1,3,4]Thiadiazol-3-Yl)Methyl)-4,5-Dimethoxy-N,N-Dimethylbenzenesulfonamide] | 15 ± 0.36 | 40.5 ± 0.76 | 2.2 ± 0.2 | 10.5 ± 0.15 | 5 ± 0.76 | 3 ± 0.52 | 9 ± 0.76 | 46.64 | 3.74 | 21.52 | 27.06 | 40.95 | 9.48 | 15.9 µM and 15.9 ± 0.55 µM | 11.5 ± 0.8 | 19.5 ± 0.9 | 3–5 times | 76 | 60 | enhanced the phosphorylation status of topIIα | topoisomerase II reaction product on agarose gel ([5]; pHOT1 supercoiled DNA, KA39 0.1, 1.0, 7.5 and 20 μΜ, non-EB gel): induced the formation of supercoiled DNA in all concentrations used; % of cells in S phase [6, 12]: 14.66%; % of cells in SG (SubG1) phase [6, 12]: 33.51%; early apoptosis (Q4) ([8]; 48 hours): 17.35%; late apoptosis (Q2) ([8]; 48 hours): 13.12%; early apoptosis (Q4) ([8]; 72 hours): 20.68%; late apoptosis (Q2) ([8]; 72 hours): 20.96%
